Here are results for 24 sequences from the EternaBench riboswitch data.

This data set concerns MS2 coat protein. The data set is described as follows: apparent Kd, MS2 coat protein; higher = weaker binding; RNA-MaP array; FMN 200 µM where present. The method, boiled down: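 The apparent Kd comes from binding curves fitted cluster by cluster, filtered, and summarised as a median. Those curves followed SNAP-549-labelled MS2 coat protein from 0.7 or 1.5 nM, doubling to 3 µM, on Illumina sequencing-chip clusters where stalled E. coli RNA polymerase had transcribed the designs, without and then with constant ligand. The buffer was 100 mM Tris-HCl pH 7.5, 80 mM KCl, 4 mM MgCl2, BSA, DTT, yeast tRNA and Tween-20, and green signal was normalised to red-channel RNA signal and control-cluster median Fmax.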

Setting [1] is: designed as: OFF switch for flavin mononucleotide, no ligand.
The mark [2] stands for this setting: ligand present: flavin mononucleotide, designed as: OFF switch for flavin mononucleotide.
Where [3] appears, read: designed as: ON switch for flavin mononucleotide, no ligand.
Setting [4] is: ligand present: flavin mononucleotide, designed as: ON switch for flavin mononucleotide.

In the case of “GCGGGCCGCGCAGGAUAUACAGGGUACAUGAGGAUCACCCAUGUCCUUGGUGAGAUCAUUUGCCCGUAGAAGGGCGAGGGUCGG”, the “apparent Kd” value is, setting by setting: under setting [1], 44.3 nM; under setting [2], 114 nM.

Turning to “AAACCACAUGAGGAUCACCCAUGUGAGGAUAUGAUACUAUGUACUUCGGUACAUAGUAUCAGAAGGCAUGUGGA”, the “apparent Kd” value reads like this: under setting [1], 180 nM; under setting [2], 130 nM.

In the case of “UAAUAUCUGUAGGAUAUCGGUGGAGCACACGUAUGAGAAGGGCAGACAUGAGGAUCACCCAUGUAUAGGGUCCG”, the “apparent Kd” value reads like this: under setting [1], 26.8 nM; under setting [2], 41 nM.

Regarding “UGUCGGAGCAGAGGAUAUUACAUGAGGAUCACCCAUGUAUGAACCAAUAGAUGGAAACAGCAAUGUAAGAAGGCUGCUCCGACA”, the “apparent Kd” value came to 95.9 nM under setting [1] and 346 nM under setting [2].

As for “UUUCAGUCAGGAUAUCGUUAAUUUAAUUGUUUGUAUUAGUUCGAGAAGGGACAUGAGGAUCACCCAUGUACUUU”, the “apparent Kd” value reads like this: under setting [1], 24.3 nM; under setting [2], 25.5 nM.

For “GCGUUCUUGUAGAAGGUACUUUCAACAUCUUAUAAACGCUAGACACAUGAGGAUCACCCAUGUUGUAAGGAUAUACAUGAACGC”, the “apparent Kd” value under setting [3] was 11.3 nM and the “apparent Kd” value under setting [4] stood at 10.9 nM.

In the case of “CCCAUCGCAUGAGGAUAUGCUCCGGUUUCCGGAGCAGAAGGCAUGUCAUAAGACAUGAGGAUCACCCAUGUAGUUAAGAUGGGA”, the “apparent Kd” value under setting [3] was 529 nM and the “apparent Kd” value under setting [4] was determined as 30.4 nM.

As for “GGAGCUCACAUGAACAUGAGGAUCACCCAUGUAACUAGACAUGAGGAUAUGGAUCCUAAUUGGAUCCAGAAGGCAUGGAGCUCC”, the “apparent Kd” value came out at 161 nM under setting [3] and 27.9 nM under setting [4].

As for “GGAUAGGACGGAGGAUAUACGUGCUAGAGAUACUAGCAAAAUUUCCUCACAUGAGGAUCACCCAUGUAGAAGGCUGUCCUAUCG”, the “apparent Kd” value is, setting by setting: under setting [1], 12.2 nM; under setting [2], 222 nM.

Consider “GGUCCAUUAUGAGGAUAUGGCACCUUAUUGGUGCCAGAAGGCAUGUCUAUAGACAUGAGGAUCACCCAUGUAAUAAAUUGGACC”, for which the “apparent Kd” value is 494 nM under setting [3] and 50.5 nM under setting [4].

Take “GUCAGCUCGUGAGGAUAUACACCACUGCUUCGGCAGUGUAUUAAGAUCACAUGAGGAUCACCCAUGUAGAAGGCACGAGCUGAU”: the “apparent Kd” value by setting is: under setting [1], 14.5 nM; under setting [2], 255 nM.

Consider “CUCAUGUUAGGAUAUGCGCUCGACGUAGUGGUUGAGCUCUAGCAGAAGGAACAUGAGGAUCACCCAUGUUUGCA”, for which the “apparent Kd” value is 68.5 nM under setting [1] and 21.3 nM under setting [2].

For “AUAAAGCGAGGAUAUCGCGCGGAGUACAUGAGGAUCACCCAUGUGGUCCGCAGUCCUGCGCGAGAAGGCGCAUUCC”, the “apparent Kd” value is, setting by setting: under setting [1], 138 nM; under setting [2], 54.2 nM.

Take “CGCUACGUUUCGUAGCAGUGUCAUCGAGAAGGCCCUGACAUGAGGAUCACCCAUGUUAAAACAUGGGAGGAUAUCGAUGAUACA”: the “apparent Kd” value is, setting by setting: under setting [3], 11.7 nM; under setting [4], 4.87 nM.

Regarding “UUCUUACAUGAGGAUCACCCAUGUCAGGAUAUCUCCUCACUGCGCUUGCGCAGUGGAUAGAGAAGGGACAGGCU”, the “apparent Kd” value came to 56.8 nM under setting [1] and 50.1 nM under setting [2].

Take “AAUAAUUAGUAAGGAUAUACUAGUGAUUAGCUUGUAGAAGGUACAGUCUUAUGUAUAACAAAUUAACAUGAGGAUCACCCAUGU”: the “apparent Kd” value by setting is: under setting [3], 8.8 nM; under setting [4], 8.1 nM.

For “AGAGAAUAGGUAGGAUAUCUUAAUAGAAAGAAUAGAGAAGGACCACAUGAGGAUCACCCAUGUGAUGUCUUGAGACUACAUGGU”, the “apparent Kd” value under setting [1] was 16.4 nM and the “apparent Kd” value under setting [2] is 19.4 nM.

For “UUCCUCGUUGUGAGGAUAUCGUCCGGGUUUUGUUACGAGAAGGCACAUGAGGAUCACCCAUGUUACUUGAUGUU”, the “apparent Kd” value by setting is: under setting [1], 19 nM; under setting [2], 64 nM.

For “CCUCUACAUGAGGAUCACCCAUGUGAGGAUAUCUCGGAACAACCACUUAAGGCACUCCAGAGAAGGCACGUGUA”, the “apparent Kd” value under setting [1] worked out at 14.9 nM and the “apparent Kd” value under setting [2] came out at 20.9 nM.

In the case of “AAUAAACUCACAGGAUAUAGCAGAGGUCGCGUGAACUUACAGACGACUAUGCUAGAAGGGUGACCACAUGAGGAUCACCCAUGU”, the “apparent Kd” value reads like this: under setting [3], 869 nM; under setting [4], 149 nM.

On to “GUAGCAUACCGAGGAUAUUCAUACGGGAAACCGACAUGAGGAUCACCCAUGUGGCGAAAGCCUUGGGAGAAGGCGGAAUGCUAC”, for which the “apparent Kd” value under setting [3] is 691 nM and the “apparent Kd” value under setting [4] was determined as 24.8 nM.

Turning to “GCGAUUGCGUAGAAGGUACAAUAUAUUUCAUUGUAAGGAUAUACUUACAUGAGGAUCACCCAUGUUAAAGGAUUUAGCAAUCGC”, the “apparent Kd” value runs as follows: under setting [3], 12.4 nM; under setting [4], 10.3 nM.

Regarding “GGACAUGUCGUUUACAUGAGGAUCACCCAUGUCGAUGGACAUGAGGAUAUCGAUACGAAUCGUAUCGAGAAGGCAUGCAUGUCC”, the “apparent Kd” value came to 42.8 nM under setting [3] and 18.5 nM under setting [4].

As to “UGCAUGGUAGGAUAUACGGAACAUUAGGGUUUGUUAUGUAGACAUGAGGAUCACCCAUGUAGAAGGGCCGUGCU”, the “apparent Kd” value came out at 37.9 nM under setting [1] and 60.8 nM under setting [2].

Usually apparent Kd stands for a dissociation constant that holds for the conditions of the assay.
